High-throughput results deposited in PubChem BioAssay by Sanford-Burnham Center for Chemical Genomics.
EBI2 block: blocks human EBI2 receptor beta-arrestin signaling; 360,000 tested, 0.81% active; AID 651636; EBI2 beta-arrestin recruitment, luminescence, 7a,25-OHC stimulated; P32249; inhibition, % at 5 µM; in the data active = inhibition above about 38%;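 note: enzyme fragment complementation signal reports receptor beta-arrestin coupling in cells; 0% = agonist plus DMSO wells and 100% = wells without agonist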
Target sequence (P32249 whole entry, looked up, the tested form may be a part): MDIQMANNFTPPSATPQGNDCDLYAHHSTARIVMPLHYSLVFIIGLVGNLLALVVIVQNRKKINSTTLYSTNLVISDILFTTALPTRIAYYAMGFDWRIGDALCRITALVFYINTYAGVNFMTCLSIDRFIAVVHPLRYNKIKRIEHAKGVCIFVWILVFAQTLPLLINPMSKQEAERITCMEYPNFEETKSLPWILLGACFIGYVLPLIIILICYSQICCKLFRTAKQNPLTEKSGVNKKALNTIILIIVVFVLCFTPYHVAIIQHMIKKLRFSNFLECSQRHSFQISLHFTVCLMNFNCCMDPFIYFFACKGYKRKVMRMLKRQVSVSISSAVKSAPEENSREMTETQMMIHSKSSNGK
GRIN3A LBD mod: modulates the human NR3A ligand-binding domain; NR3A LBD differential scanning fluorimetry, Tm shift; 0% = protein alone, 100% = glycine-bound protein; Tm shift relative to glycine control, % at 25 µM; 340,000 tested, 2.5% active; AID 1259313;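 active = melting temperature shift of at least 10% of the positive control shift, at one fixed dose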
SENP1 inh: inhibitors of human SENP1 SUMO protease catalytic domain. inhibition, % at 10 µM. 360,000 tested, 0.21% active. recombinant SENP1 catalytic domain, CyPet-SUMO1-YPet FRET cleavage. AID 624204. Q9P0U3;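 active = inhibition at least 30% at 10 µM, raw YFP signal under a set limit, fluorescence ratio 0.5 to 1.5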;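 note: 0% = enzyme with DMSO and 100% = no enzyme wells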
Target sequence (Q9P0U3 419-644 limits assumed): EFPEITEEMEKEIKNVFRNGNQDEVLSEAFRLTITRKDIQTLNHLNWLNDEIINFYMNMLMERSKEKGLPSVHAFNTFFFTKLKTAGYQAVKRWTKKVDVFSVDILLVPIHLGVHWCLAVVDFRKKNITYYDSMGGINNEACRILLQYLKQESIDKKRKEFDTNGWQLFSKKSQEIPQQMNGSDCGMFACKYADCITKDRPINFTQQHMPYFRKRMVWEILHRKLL
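system = hSENP1 catalytic domain, recombinant | reagent = SFCypet-SUMO1-SFYpet substrate at 25 nM | doses = one dose per compound, 10 µM, 0.5% DMSO | incubation = enzyme reaction for 50 min at room temperature, dark | measured by = FRET, CFP and YFP emission | controls = no-enzyme low, enzyme-DMSO high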
MPTP inh: inhibitors of mitochondrial permeability transition pore. 360,000 tested, 1.4% active. inhibition, % at 10 µM. isolated mouse mitochondria, Ca2+ swelling absorbance, 30 min. AID 602449;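 active = inhibition of 50% or more, scaled per plate between neutral and stimulator controls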;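 note: 0% = DMSO wells given calcium and 100% = 1 mM EGTA wells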
* = called active by the depositor; . = not tested or not shown. Rows were chosen to be rich in hits. Some 4.4% of all compounds tested hit in one or more screens of this group.

SMILES	EBI2 block	GRIN3A LBD mod	SENP1 inh	MPTP inh
CC1CCc2c(sc(/N=C/c3cccnc3)c2C(N)=O)C1 (stereo not drawn)	-17	11*	-4	2
O=c1cc(-c2ccc(O)c(O)c2)oc2cc(O)c([C@@H]3O[C@H](CO)[C@@H](O)[C@H](O)[C@H]3O)c(O)c12	4	19*	15	0
C[C@H](CO)N1C[C@H](C)[C@@H](CN(C)S(=O)(=O)c2cccc(F)c2)Oc2ncc(Br)cc2C1=O	-1	.	2	0
Cc1ccc(S(=O)(=O)N/N=C\c2cn(-c3ccccc3)nc2-c2ccccc2)cc1	5	29*	2	10
CNC(=S)N1N=C(c2ccc(C)cc2)CC1c1ccc(OC)cc1 (stereo not drawn)	87*	0	0	-5
COc1cccc(-c2ccccc2C2=CC(=O)CC(C)(C)C2=O)c1	-8	.	0	-2
COc1ccccc1CNC1CCCc2ccccc21 (stereo not drawn)	10	1	0	1
Cc1ccc(C)c(S(=O)(=O)Nc2ccc(C(=O)N3CCCCC3)cc2)c1	6	14*	1	0
CCOC(=O)Nc1cccc(C(=O)O)c1	4	1	1	-2
Nc1nc(SCC(=O)Nc2ccc(OC(F)(F)F)cc2)[nH]c(=O)c1NC(=O)c1ccc(Br)o1	-21	17*	-4	1
N=C(N)SCCN	-8	1	-1	-2
N#C/C(=C\c1ccc(-c2ccccc2C(=O)O)o1)c1nc2ccccc2[nH]1	-5	-16	-27	1
COc1cc(C(O)c2nc(-c3cccc(F)c3)cs2)ccc1F (stereo not drawn)	4	.	1	1
O=C(CC1Nc2ccccc2NC1=O)Nc1cc(Cl)cc(Cl)c1 (stereo not drawn)	12	29*	-25	4
CCOc1ccc(-n2c(=O)c3sccc3n(Cc3cccc([N+](=O)[O-])c3)c2=O)cc1	12	-3	4	3
CCOc1ccc(NS(=O)(=O)c2ccc(NS(=O)(=O)c3ccc(SC)cc3)cc2)cc1	5	28*	1	0
CC(=O)NC(c1cccc(F)c1)c1nc(-c2cnn(C)c2)cs1 (stereo not drawn)	-12	.	3	1
COc1ccc2[nH]c(C(=O)N/N=C/c3ccc(O)cc3O)cc2c1	-12	13*	-21	1
COc1ccccc1NS(=O)(=O)c1cccc(NC(=O)NC2CCCCC2)c1	4	0	1	34
COc1ccc(CCNc2ccc(C(CC(N)=O)NC(=O)c3cc(OC)ccc3OC)cc2[N+](=O)[O-])cc1 (stereo not drawn)	-1	42*	2	1
COc1ccc(S(=O)(=O)n2nc(-c3ccc(Cl)cc3)cc2N)cc1OC	5	14*	3	2
COc1ccc(CC(=O)N2CCCC2)c(OC)c1	3	-2	2	0
CCCCc1nc(S(=O)(=O)c2ccc(Cl)cc2)c(N2CCOCC2)o1	-4	5	1	2
O=C(CSc1ncnc2nc[nH]c12)N1CCOCC1	7	11*	1	-2
COc1ccc2cc3cc(C(=O)NCCCN4CCc5ccccc5C4)sc3nc2c1	-9	-24	-11	0
SMILES	EBI2 block	GRIN3A LBD mod	SENP1 inh	MPTP inh
O=C(Nc1nc(-c2cc(Cl)sc2Cl)cs1)c1cccs1	18	14*	0	0
O=C(NCCc1c[nH]c2ccccc12)c1cc([N+](=O)[O-])cc([N+](=O)[O-])c1	15	-1	1	0
O=C(CCNC(=O)c1ccc(Cl)cc1)Nc1cccc(S(=O)(=O)N2CCCCCC2)c1	14	29*	0	1
O=C(N/N=C/c1c[nH]c2ccccc12)c1cccc([N+](=O)[O-])c1	2	25*	1	0
COc1ccc(C(=O)NC(C(=O)NCC2(N3CCCCC3)CCCCC2)C(C)C)cc1 (stereo not drawn)	-5	0	-2	0
Nc1c(N=Nc2cccc(Cl)c2)c(=O)[nH]n1-c1ccccc1	15	1	2	4
Cc1nnc(SCC(=O)Nc2nccs2)s1	1	1	-2	3
Oc1ccccc1C=NNC(=S)NC1CC2C=CC1C2 (stereo not drawn)	30	.	-121	27
CC(C)NC(=O)c1c(CSc2ccccc2)noc1C(=O)NCc1ccccc1	1	-8	0	1
CC1(C)C2CC[C@]3(C)C(CC=C4[C@@H]5C[C@@](C)(CO)[C@@H](O)C[C@]5(C(=O)O)CC[C@]43C)[C@@]2(C)CC[C@@H]1O (stereo partly drawn)	4	0	-1	-1
CC(C)=CCCC(C)CN1CCC(n2nccc2NC(=O)C2CCCC2)CC1 (stereo not drawn)	6	-4	0	1
CCC(=O)Nc1ccc(NC(=S)NC(=O)c2oc3ccccc3c2C)cc1	1	2	1	4
O=C(COc1ncnc2c1cnn2-c1ccccc1)Nc1ccc(S(=O)(=O)N2CCCCC2)cc1	14	18*	0	5
CC(C)=CCCC1(C)C=Cc2c(c(C)cc3c2[nH]c2cc(O)ccc23)O1 (stereo not drawn)	1	19*	-2	3
COc1cccc(/C=N/Nc2ccc([N+](=O)[O-])cn2)c1O	-10	29*	-27	4
COc1cccc(C(=O)NCC(=O)N/N=C/c2c(C)[nH]c3ccccc23)c1	-3	-2	1	0
N#CCC(=N)N1CCN(c2cccc(Cl)c2)CC1	-4	12*	-4	0
O=c1c2c([N+](=O)[O-])cc([N+](=O)[O-])cc2sn1Cc1ccccc1	6	.	3	4
CCc1ccc(NC(=O)c2ccc3nc(N)sc3c2)cc1	0	16*	1	3
CCN(CC)S(=O)(=O)c1ccc(Oc2ccccc2)cc1	7	13*	2	0
Cc1sc(NC(=O)c2sc3nc4c(C)cccc4cc3c2N)c(C#N)c1C	21	19*	-22	30
Cc1ncccc1C(=O)N1CCCC(c2cc(C(=O)Nc3ccc(C(C)(C)C)cc3)no2)C1 (stereo not drawn)	4	.	-1	0
Cc1[nH]n(-c2ccccc2)c(=O)c1/C=C1\C=NN=C1c1ccccc1	23	-5	1	6
COc1cccc(NC(=O)Nc2ccc(CC(=O)O)cc2)c1	2	-2	-2	0
Cc1cccc2cc(CN(CC3CCCO3)C(=S)NCc3ccco3)c(=O)[nH]c12 (stereo not drawn)	-2	13*	-1	2
CC(C)OP(=O)(OC(C)C)C(Nc1ccccc1)c1ccc2c(c1)OCO2 (stereo not drawn)	3	12*	0	2
N#Cc1cccc(NC(=O)CCNC(=O)c2ccccc2Cl)c1	4	-1	2	0
Cc1nc(NC(=O)/C=C/c2ccccc2)sc1C(=O)Nc1ccc(Cl)cc1	3	38*	0	-3
NS(=O)(=O)c1ccc(CCNc2nc3c(-c4cccc(F)c4)nnn3c3ccccc23)cc1	-6	15*	-85	2
Cc1nc(N)sc1C(=O)N/N=C/c1c[nH]c2ccccc12	2	24*	-3	0
